{
  "source": "ChEMBL document CHEMBL3414458",
  "about": "“Discovery of novel 2,5-dioxoimidazolidine-based P2X(7) receptor antagonists as constrained analogues of KN62” (J Med Chem, 2015)",
  "key": {"P2X purinoceptor 7 [1]": {"target": "T1, P2X purinoceptor 7 (Homo sapiens, UniProt Q99572)", "T1 sequence (Q99572 whole entry)": "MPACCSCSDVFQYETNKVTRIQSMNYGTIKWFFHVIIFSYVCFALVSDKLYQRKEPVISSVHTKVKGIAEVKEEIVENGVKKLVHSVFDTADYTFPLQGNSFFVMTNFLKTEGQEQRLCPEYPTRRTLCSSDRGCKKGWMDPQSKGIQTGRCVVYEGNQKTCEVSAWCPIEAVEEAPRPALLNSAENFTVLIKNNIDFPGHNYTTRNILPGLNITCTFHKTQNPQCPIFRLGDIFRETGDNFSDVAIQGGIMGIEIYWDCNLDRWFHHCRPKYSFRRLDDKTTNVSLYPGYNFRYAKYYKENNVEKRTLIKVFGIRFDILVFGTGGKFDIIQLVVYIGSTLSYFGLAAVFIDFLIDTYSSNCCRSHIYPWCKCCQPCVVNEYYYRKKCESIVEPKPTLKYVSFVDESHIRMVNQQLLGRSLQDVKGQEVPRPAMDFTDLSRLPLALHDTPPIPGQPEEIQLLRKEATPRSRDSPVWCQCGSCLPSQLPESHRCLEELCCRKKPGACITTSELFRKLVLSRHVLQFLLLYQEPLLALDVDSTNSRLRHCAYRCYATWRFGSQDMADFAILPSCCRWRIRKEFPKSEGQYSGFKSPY", "test": "Antagonist activity at human P2X7 receptor"}, "P2X purinoceptor 7 [2]": {"target": "T2, P2X purinoceptor 7 (Mus musculus, UniProt Q9Z1M0)", "T2 sequence (Q9Z1M0 whole entry)": "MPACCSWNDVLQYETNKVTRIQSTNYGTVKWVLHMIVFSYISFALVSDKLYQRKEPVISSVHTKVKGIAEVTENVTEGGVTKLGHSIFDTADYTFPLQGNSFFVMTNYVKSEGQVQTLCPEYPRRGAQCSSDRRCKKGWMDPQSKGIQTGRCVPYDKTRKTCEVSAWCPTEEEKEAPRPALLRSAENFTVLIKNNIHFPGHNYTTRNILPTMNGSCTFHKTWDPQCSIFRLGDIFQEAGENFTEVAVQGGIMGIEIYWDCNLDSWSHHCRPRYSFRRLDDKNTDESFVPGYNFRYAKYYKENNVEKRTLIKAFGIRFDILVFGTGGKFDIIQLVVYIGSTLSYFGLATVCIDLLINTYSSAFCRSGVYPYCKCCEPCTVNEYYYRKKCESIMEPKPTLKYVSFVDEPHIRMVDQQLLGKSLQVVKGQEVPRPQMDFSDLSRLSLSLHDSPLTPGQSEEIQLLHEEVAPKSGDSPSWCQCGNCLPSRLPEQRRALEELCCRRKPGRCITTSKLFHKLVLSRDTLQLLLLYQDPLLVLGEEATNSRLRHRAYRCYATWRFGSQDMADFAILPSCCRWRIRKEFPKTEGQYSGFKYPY", "test": "Antagonist activity at P2X7 receptor in LPS-primed mouse J774.A1 cells assessed as inhibition of ATP-induced IL-1beta release after 30 mins by ELISA", "assay_type": "cell-based", "procedure,_shortened": "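J774.A1 mouse cells stimulated with 5 mM ATP; IL-1β release measured, with IC50 taken from concentration-response data.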"}, "[3]": {"target": "T3, P2X purinoceptor 7 (Rattus norvegicus) (UniProt Q64663)", "T3 sequence (whole entry)": "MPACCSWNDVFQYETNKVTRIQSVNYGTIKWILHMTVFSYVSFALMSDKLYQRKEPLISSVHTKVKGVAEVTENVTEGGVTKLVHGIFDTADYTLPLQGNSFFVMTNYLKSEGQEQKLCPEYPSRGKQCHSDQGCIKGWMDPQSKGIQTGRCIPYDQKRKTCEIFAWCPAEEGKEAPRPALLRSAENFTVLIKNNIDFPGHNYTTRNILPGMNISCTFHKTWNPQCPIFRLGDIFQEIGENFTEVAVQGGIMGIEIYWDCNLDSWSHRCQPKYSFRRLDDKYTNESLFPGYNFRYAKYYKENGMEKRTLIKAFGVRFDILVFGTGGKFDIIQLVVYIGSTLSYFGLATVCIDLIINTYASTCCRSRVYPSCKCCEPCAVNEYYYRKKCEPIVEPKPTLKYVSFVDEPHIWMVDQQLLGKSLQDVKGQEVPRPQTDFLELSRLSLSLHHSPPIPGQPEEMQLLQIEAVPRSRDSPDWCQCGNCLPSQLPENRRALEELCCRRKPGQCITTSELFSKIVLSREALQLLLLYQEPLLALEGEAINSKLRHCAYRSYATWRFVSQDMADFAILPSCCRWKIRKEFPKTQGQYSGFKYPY", "test": "Antagonist activity at P2X7 receptor in neuropathic rat dorsal horn assessed as inhibition of long term potentiation-induced neropathic pain at 20 uM relative to control", "conditions": "Dorsal horn of spinal cord", "procedure,_shortened": "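Ex vivo spinal cord preparation: LTP-induced pain signalling recorded in the dorsal horn of neuropathic rats. Pregabalin served as the positive control.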"}, "P2X purinoceptor 7 [4]": {"target": "T1, P2X purinoceptor 7", "test": "Antagonist activity at recombinant human P2X7 receptor expressed in HEK293 cells assessed as inhibition of BzATP-induced intracellular ethidium bromide uptake after 2 hrs by fluorescence assay", "assay_type": "cell-based", "procedure,_shortened": "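Human HEK293 cells stably expressing recombinant human P2X7; ethidium accumulation stimulated by BzATP was measured.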"}, "[5]": {"test": "AUClast in rat at 10 mg/kg, ip", "assay_type": "ADME, organism-based", "parameters": "time 0 - last, dose 10 mg/kg, route intraperitoneal", "conditions": "plasma", "procedure,_shortened": "(§1)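 Rats were dosed with the test agent intraperitoneally or by intravenous injection. Drug levels were followed in plasma over time after dosing. Intravenous and intraperitoneal exposures were compared to give absolute bioavailability.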"}, "[6]": {"test": "Bioavailability in rat at 10 mg/kg, ip", "assay_type": "ADME, organism-based", "conditions": "in vivo", "procedure,_shortened": "(§2)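 Rats dosed 10 mg/kg intraperitoneally; plasma concentrations were measured, and absolute bioavailability was calculated relative to intravenous dosing.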"}, "[7]": {"test": "Terminal half life in rat at 20 mg/kg, iv", "assay_type": "ADME, organism-based", "parameters": "dose 20 mg/kg, route intravenous", "conditions": "in vivo, read-out: beta t1/2", "procedure,_shortened": "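Rats dosed intravenously; mean terminal half-life was derived from the plasma concentration decline.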"}, "[8]": {"test": "Half life in rat at 10 mg/kg, ip", "assay_type": "ADME, organism-based", "parameters": "dose 10 mg/kg, route intraperitoneal", "conditions": "in vivo"}, "[9]": {"test": "Cmax in rat at 10 mg/kg, ip", "assay_type": "ADME, organism-based", "parameters": "dose 10 mg/kg, route intraperitoneal", "conditions": "in vivo", "procedure,_shortened": "as §2"}, "[10]": {"test": "AUClast in rat at 20 mg/kg, iv", "assay_type": "ADME, organism-based", "parameters": "time 0 - last, dose 20 mg/kg, route intravenous", "conditions": "plasma", "procedure,_shortened": "as §1"}, "P2X purinoceptor 7 [11]": {"target": "T1, P2X purinoceptor 7", "test": "Antagonist activity at P2X7 receptor in LPS/IFN-gamma-differentiated human THP1 cells assessed as inhibition of BzATP-induced IL-1beta release preincubated for 30 mins followed by BzATP induction measured after 30 mins by ELISA", "assay_type": "cell-based, THP-1", "procedure,_shortened": "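Human THP-1 monocytes, LPS-primed, stimulated with BzATP; IL-1β release measured by ELISA. Active compounds were screened at 1 µM, and full concentration-response curves were run to obtain IC50.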"}, "[12]": {"target": "T4, P2X purinoceptor 7 (Homo sapiens) (UniProt Q99572)", "T4 sequence (whole entry)": "T1 sequence (Q99572 whole entry)", "test": "Antagonist activity at recombinant human P2X7 receptor expressed in HEK293 cells assessed as inhibition of BzATP-induced intracellular ethidium bromide uptake at 10 uM after 2 hrs by fluorescence assay", "assay_type": "cell-based"}},
  "data": [
    {"smiles": "O=C([C@@H]1Cc2ccc(OS(=O)(=O)c3cccc4cnccc34)cc2CN1S(=O)(=O)c1cccc2cnccc12)N1CCN(c2ccccc2)CC1", "values": [
      {"measurement": "IC50", "setting": "P2X purinoceptor 7 [1]", "result": "< 1000", "unit": "nM"}
    ]},
    {"smiles": "CC(C)(C)OC(=O)N1CCN(C(=O)[C@H](Cc2ccc(OS(=O)(=O)c3cccc4cnccc34)cc2)NS(=O)(=O)c2cccc3cnccc23)CC1", "values": [
      {"measurement": "IC50", "setting": "P2X purinoceptor 7 [1]", "result": 41, "unit": "nM"}
    ]},
    {"smiles": "O=C(NCC12CC3CC(CC(C3)C1)C2)c1cc(CCCNCCCO)ccc1Cl", "values": [
      {"measurement": "IC50", "setting": "P2X purinoceptor 7 [2]", "result": "> 60000", "unit": "nM"}
    ]},
    {"smiles": "O=C(N[C@@H](Cc1ccc(OS(=O)(=O)c2ccc([N+](=O)[O-])cc2)cc1)C(=O)N1CCN(C(=O)c2ccccc2)CC1)OCc1ccccc1", "values": [
      {"measurement": "IC50", "setting": "P2X purinoceptor 7 [1]", "result": 34, "unit": "nM"}
    ]},
    {"smiles": "CC(C)C[C@H](CN)CC(=O)O", "values": [
      {"measurement": "inhibition", "setting": "[3]", "result": 31, "unit": "%"}
    ]},
    {"smiles": "O=C1NC(=O)N(C2CCN(C(=O)c3ccc(Cl)c(C(F)(F)F)c3)CC2)C1Cc1ccc(OS(=O)(=O)c2cccc3cnccc23)cc1", "note": "(racemic)", "values": [
      {"measurement": "IC50", "setting": "P2X purinoceptor 7 [2]", "result": 11800, "unit": "nM"},
      {"measurement": "IC50", "setting": "P2X purinoceptor 7 [4]", "result": 70, "unit": "nM"},
      {"measurement": "AUC(0-t)", "setting": "[5]", "result": 1520, "unit": "ng·h/mL"},
      {"measurement": "bioavailability", "setting": "[6]", "result": 86, "unit": "%"},
      {"measurement": "half-life", "setting": "[7]", "result": 1.29, "unit": "h"},
      {"measurement": "half-life", "setting": "[8]", "result": 2.15, "unit": "h"},
      {"measurement": "Cmax", "setting": "[9]", "result": 400, "unit": "ng/mL"},
      {"measurement": "AUC(0-t)", "setting": "[10]", "result": 3530, "unit": "ng·h/mL"},
      {"measurement": "IC50", "setting": "P2X purinoceptor 7 [11]", "result": 50, "unit": "nM"}
    ]},
    {"smiles": "O=C1NC(=O)N(C2CCN(C(=O)CC34CC5CC(CC(C5)C3)C4)CC2)C1c1ccc(OS(=O)(=O)c2cccc3cnccc23)cc1", "note": "(racemic)", "values": [
      {"measurement": "inhibition", "setting": "[12]", "result": 46, "unit": "%"}
    ]},
    {"smiles": "O=C1NC(=O)N(C2CCN(C(=O)c3ccc(Cl)c(C(F)(F)F)c3)CC2)C1c1ccc(OS(=O)(=O)c2cccc3cnccc23)cc1", "note": "(racemic)", "values": [
      {"measurement": "inhibition", "setting": "[12]", "result": 30, "unit": "%"}
    ]}
  ]
}
